In ChEMBL document CHEMBL3751709, “Concise Synthesis of Spergualin-Inspired Molecules With Broad-Spectrum Antibiotic Activity” (2015) one finds Activity and MIC data, which are given here for twelve compounds.

Assay type in all cases: functional
For experiment [1], the system named is Staphylococcus aureus. The experiment can be described thus: Antimicrobial activity against Staphylococcus aureus RN4220 after 24 hrs by double dilution method. In a few lines: (§1)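 Double (2-fold) dilution series added to inoculum at OD600 0.1, giving final 256 to 2 μg/mL. H. influenzae was scraped from agar into supplemented BHI medium. Other strains were diluted from an overnight LB culture (37 °C, 200 rpm) into LB. Plates were covered and shaken at 200 rpm, 37 °C, for 24 h before MIC was read. At least two runs in triplicate.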

In experiment [2] the test system is Staphylococcus aureus. The experiment can be described thus: Bactericidal activity against Staphylococcus aureus RN4220 8 to 16 ug/ml at after 4 to 24 hrs by time kill assay. In outline:
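Time-kill: 5 mL S. aureus cultures at OD600 0.1 were treated with compound (final 8 to 16 μg/mL) or DMSO. 100 μL was sampled at 0, 4 and 24 h, serially diluted 10-fold in sterile PBS, and 2 μL spotted on LB agar to count CFUs.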

The next experiment deals with Haemophilus influenzae. The experiment can be described thus: Antimicrobial activity against Haemophilus influenzae ATCC 51907 after 24 hrs by double dilution method. In a few lines:
as §1

A further experiment deals with Bacillus cereus. The experiment can be described thus: Antimicrobial activity against Bacillus cereus ATCC 11778 after 24 hrs by double dilution method. In a few lines:
as §1

Another experiment has as its system Escherichia coli. The experiment can be described thus: Antimicrobial activity against Escherichia coli K-12 MG1655 after 24 hrs by double dilution method. In outline:
as §1

In another experiment the test system is Bacillus subtilis. The experiment can be described thus: Antimicrobial activity against Bacillus subtilis 168 after 24 hrs by double dilution method. In a few lines:
as §1

A further experiment deals with Bacillus anthracis. The experiment can be described thus: Antimicrobial activity against Bacillus anthracis 34F2 Sterne after 24 hrs by double dilution method.

In brackets after ≈: the same amount, converted by molar mass. Activity calls are given as the source filed them. No cut-off for these calls is given here.

With `NCCCCNC(=O)C(c1ccc(Br)cc1)N(Cc1ccccc1)C(=O)CCS` (stereo not drawn), the Activity result is “Dose-dependent effect” in the experiment with Staphylococcus aureus [1]; greater than 3 log10CFU in the experiment on Staphylococcus aureus [2]; “Dose-dependent effect” in the experiment with Haemophilus influenzae; “Dose-dependent effect” in the experiment with Bacillus cereus; “Dose-dependent effect” with Escherichia coli; “Dose-dependent effect” with Bacillus subtilis (subsp. subtilis str. 168). In addition, the Activity result in the experiment on Bacillus anthracis was “Dose-dependent effect”. The MIC against Staphylococcus aureus [1] (RN4220, 24 h) is 8 µg/mL (≈ 16.7 µM); in the experiment on Haemophilus influenzae (ATCC 51907, 24 h), 16 µg/mL (≈ 33.4 µM); in the experiment on Bacillus cereus (ATCC 11778, 24 h), 8 µg/mL (≈ 16.7 µM); against Escherichia coli (K-12 MG1655, 24 h), 32 µg/mL (≈ 66.9 µM); against Bacillus subtilis (subsp. subtilis str. 168, 24 h), 4 µg/mL (≈ 8.36 µM); against Bacillus anthracis, 4 µg/mL (≈ 8.36 µM).
For the compound `O=C(O)CCS`, the MIC entry in the experiment with Staphylococcus aureus [1], in the experiment on Haemophilus influenzae, in the experiment on Bacillus cereus, in the experiment with Escherichia coli, in the experiment with Bacillus subtilis (subsp. subtilis str. 168) and with Bacillus anthracis was “inactive” each time.
Take `N#Cc1ccc(C(=O)N(CCCc2ccccc2)CC(=O)N2CCNCC2)cc1`: the MIC against Staphylococcus aureus [1] (RN4220, 24 h) is greater than 128 µg/mL; in the experiment on Haemophilus influenzae (ATCC 51907, 24 h) it was greater than 128 µg/mL; with Bacillus cereus (ATCC 11778, 24 h) it was greater than 128 µg/mL; in the experiment with Escherichia coli (K-12 MG1655, 24 h), greater than 128 µg/mL; against Bacillus subtilis (subsp. subtilis str. 168, 24 h), greater than 128 µg/mL; in the experiment on Bacillus anthracis it was greater than 128 µg/mL.
With `CC(C)SCC(=O)NCC(=O)NCc1ccccc1`, the MIC against Staphylococcus aureus [1] (RN4220, 24 h) is greater than 128 µg/mL; in the experiment on Haemophilus influenzae (ATCC 51907, 24 h), greater than 128 µg/mL; in the experiment on Bacillus cereus (ATCC 11778, 24 h), greater than 128 µg/mL; in the experiment on Escherichia coli (K-12 MG1655, 24 h) it was greater than 128 µg/mL; in the experiment with Bacillus subtilis (subsp. subtilis str. 168, 24 h), greater than 128 µg/mL; against Bacillus anthracis, greater than 128 µg/mL.
Turning to `CCC(C)C(=O)NCC(=O)N1CCN(Cc2ccccc2)CC1` (stereo not drawn), the MIC in the experiment on Staphylococcus aureus [1] (RN4220, 24 h) was greater than 128 µg/mL; in the experiment with Haemophilus influenzae (ATCC 51907, 24 h), greater than 128 µg/mL; in the experiment with Bacillus cereus (ATCC 11778, 24 h), greater than 128 µg/mL; in the experiment with Escherichia coli (K-12 MG1655, 24 h), greater than 128 µg/mL; in the experiment with Bacillus subtilis (subsp. subtilis str. 168, 24 h) it was greater than 128 µg/mL; with Bacillus anthracis it was greater than 128 µg/mL.
For `CCCC(=O)N(Cc1ccccc1)C(C(=O)NCCCCN)c1ccc(Br)cc1` (stereo not drawn), the MIC in the experiment on Staphylococcus aureus [1] (RN4220, 24 h) was 32 µg/mL (≈ 69.5 µM); in the experiment with Haemophilus influenzae (ATCC 51907, 24 h) it was 64 µg/mL (≈ 139 µM); in the experiment with Bacillus cereus (ATCC 11778, 24 h), 32 µg/mL (≈ 69.5 µM); in the experiment on Escherichia coli (K-12 MG1655, 24 h), 256 µg/mL (≈ 556 µM); against Bacillus subtilis (subsp. subtilis str. 168, 24 h), 16 µg/mL (≈ 34.8 µM); with Bacillus anthracis it was 32 µg/mL (≈ 69.5 µM).
`CN(C)[C@@H]1C(O)=C(C(N)=O)C(=O)[C@@]2(O)C(O)=C3C(=O)c4c(O)cccc4[C@@](C)(O)[C@H]3C[C@@H]12` [TETRACYCLINE]: the MIC with Staphylococcus aureus [1] (RN4220, 24 h) is less than 2 µg/mL; against Haemophilus influenzae (ATCC 51907, 24 h), less than 2 µg/mL; in the experiment on Bacillus cereus (ATCC 11778, 24 h), less than 2 µg/mL; with Escherichia coli (K-12 MG1655, 24 h), less than 2 µg/mL; in the experiment with Bacillus subtilis (subsp. subtilis str. 168, 24 h) it was less than 2 µg/mL; with Bacillus anthracis, less than 2 µg/mL.
On to `CC(C)C1CCC(C(=O)NCC(=O)NCc2ccccc2)CC1` (stereo not drawn), for which the MIC with Staphylococcus aureus [1] (RN4220, 24 h) is greater than 128 µg/mL; with Haemophilus influenzae (ATCC 51907, 24 h) it was greater than 128 µg/mL; against Bacillus cereus (ATCC 11778, 24 h), greater than 128 µg/mL; against Escherichia coli (K-12 MG1655, 24 h) it was greater than 128 µg/mL; in the experiment on Bacillus subtilis (subsp. subtilis str. 168, 24 h), greater than 128 µg/mL; against Bacillus anthracis, greater than 128 µg/mL.
On to `N=C(N)NCCCC[C@H](O)CC(=O)N[C@@H](O)C(=O)NCCCCNCCCN`, for which the MIC in the experiment on Staphylococcus aureus [1] (RN4220, 24 h) amounted to 6.25 µg/mL (≈ 15.5 µM); against Bacillus cereus (ATCC 11778, 24 h), 50 µg/mL (≈ 124 µM); in the experiment with Escherichia coli (K-12 MG1655, 24 h) it was 50 µg/mL (≈ 124 µM); against Bacillus subtilis (subsp. subtilis str. 168, 24 h), 6.25 µg/mL (≈ 15.5 µM); in the experiment on Bacillus anthracis it was 12.5 µg/mL (≈ 31 µM).
Take `O=Cc1ccc(Br)cc1`: the MIC result in the experiment on Staphylococcus aureus [1], in the experiment with Haemophilus influenzae, in the experiment with Bacillus cereus, in the experiment with Escherichia coli, in the experiment with Bacillus subtilis (subsp. subtilis str. 168) and with Bacillus anthracis was “inactive” throughout.
With `NCc1ccccc1`, the MIC result in the experiment with Staphylococcus aureus [1], in the experiment on Haemophilus influenzae, in the experiment on Bacillus cereus, in the experiment with Escherichia coli, in the experiment on Bacillus subtilis (subsp. subtilis str. 168) and in the experiment on Bacillus anthracis was “inactive” throughout.
For `NCCCCNCCCN`, the MIC entry with Staphylococcus aureus [1], in the experiment with Haemophilus influenzae, in the experiment with Bacillus cereus, in the experiment with Escherichia coli, in the experiment on Bacillus subtilis (subsp. subtilis str. 168) and in the experiment with Bacillus anthracis was “inactive” throughout.
